Test results as given in PMC4212793 (ACS Nano, 2014).

Tests used:
mESC-CMs = assay: Mouse myocardial infarction model, engraftment of DiI-labelled mESC-CMs; assay type: in vivo, athymic nude mice (Foxn1nu); conditions: heart sections 4 weeks after MI; p < 0.05; N = 3
How it was run: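 Male athymic nude mice (Foxn1nu) underwent MI by left anterior descending coronary artery ligation. Immediately after surgery, 2 × 105 CM-DiI-prelabelled mESC-derived CMs from one differentiation batch, alone or encapsulated in test gel, were injected intramyocardially through 30 G needles at two border-zone sites. PBS and gel-only groups served as controls. Frozen OCT heart sections were fixed in 4% paraformaldehyde before imaging.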

[1] = PA-RGDS self-assembled under similar conditions; cited from earlier work
[2] = test system: neonatal rat cardiomyocytes (NRCMs); assay: Cytoprotection against H2O2 oxidative stress, Live/Dead staining; assay type: cell-based; conditions: H2O2 200 μM, 2 h; p < 0.001; N = 3

## C16-GTAGLIGQRGDS [PA-RGDS]
mESC-CMs
  number of engrafted DiI-positive mESC-CMs at 4 weeks compared to mESC-CMs only: significantly higher
[1]
  storage modulus (G′): around 100 Pa
[2]
  viability after H2O2 (Live/Dead staining) compared to NRCMs without encapsulation: significantly improved viability
